Tests used:
DU-145 = test: Cytotoxicity against human DU145 cells after 48 hrs by SRB assay; type: functional
How it was run: (§1)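 Cells grown in RPMI1640 with 5% fetal bovine serum were seeded and incubated 24 h, then exposed to serial dilutions for 48 h. Plates were fixed with trichloroacetic acid, stained with sulforhodamine B and read by plate reader. GI50 is the concentration giving a 50% reduction in net protein increase, calculated from optical density data.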

KM-20L2 = test: Cytotoxicity against human KM20L2 cells after 48 hrs by SRB assay; type: functional; how it was run: as §1
BXPC-3 = test: Cytotoxicity against human BXPC3 cells after 48 hrs by SRB assay; type: functional; how it was run: as §1
SF-268 = test: Cytotoxicity against human SF268 cells after 48 hrs by SRB assay; type: functional; how it was run: as §1
MCF7 = test: Cytotoxicity against human MCF7 cells after 48 hrs by SRB assay; type: functional; how it was run: as §1
[1] = Inhibition of calf tubulin polymerization; parameters: species or system Bos taurus
How it was run: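 Tubulin purified from calf brain; polymerization followed turbidimetrically at 350 nm. IC50 obtained from the data by nonlinear regression.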

NCI-H460 = test: Cytotoxicity against human NCIH460 cells after 48 hrs by SRB assay; type: functional; how it was run: as §1
Mus musculus [2] = test: Reduction of blood flow to tumor in MHEC5-T xenografted SCID mouse at 10 mg/kg, ip after 24 hrs; type: functional; parameters: scale not given: the % may be the effect or the level left; conditions: route intraperitoneal
How it was run: (§2)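 SCID mice bearing flank MHEC5-T tumours (cultured cells injected into right flank), dosed ip at 10 or 100 mg/kg once tumours reached 300 mm3 without necrosis. At 24 h, diluted fluorescent microbeads (1:6 in saline) injected iv via tail vein; mice killed 3 min later. 8 µm cryosections of tumour and normal organs imaged by fluorescence microscopy; three sections from three tumours per group; vehicle controls.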

[3] = Cytotoxicity against mouse MHEC5-T cells after 5 days by MTT assay; type: functional, cell-based; conditions: 120 h
How it was run: (§3)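 Mouse heart endothelioma MHEC5-T cells exposed to serial dilutions of compound; viability read by MTT reduction after incubation at 37 °C for 1 h or 5 days exposure. IC50 = concentration reducing viability by 50% versus untreated control.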

[4] = Cytotoxicity against mouse MHEC5-T cells after 1 hr by MTT assay; type: functional, cell-based; how it was run: as §3
Mus musculus [5] = test: Reduction of blood flow to tumor in MHEC5-T xenografted SCID mouse at 100 mg/kg, ip after 24 hrs; type: functional; parameters: scale not given: the % may be the effect or the level left; conditions: route intraperitoneal; how it was run: as §2
P388 = test: Growth inhibition of mouse P388 cells; type: functional; conditions: read-out: ED50 (the source's name)

SMILES	GI50 (DU-145; Homo sapiens, DU-145, 48 h) [nM]	GI50 (KM-20L2; Homo sapiens, KM-20L2, 48 h) [nM]	GI50 (BXPC-3; Homo sapiens, BXPC-3, 48 h) [nM]	GI50 (SF-268; Homo sapiens, SF-268, 48 h) [nM]	GI50 (MCF7; Homo sapiens, MCF7, 48 h) [nM]	IC50 [1] [nM]	GI50 (NCI-H460; Homo sapiens, NCI-H460, 48 h) [nM]	GI50 (DU-145) [nM]	Activity (Mus musculus [2]) [%]	IC50 [3] [nM]	GI50 (KM-20L2) [nM]	GI50 (BXPC-3) [nM]	IC50 [4] [nM]	GI50 (SF-268) [nM]	GI50 (MCF7) [nM]	GI50 (NCI-H460) [nM]	Activity (Mus musculus [5]) [%]	EC50 (P388) [nM]
COc1cc([N+](=O)[O-])c(/C=C\c2cc(OC)c(OC)c(OC)c2)cc1N	3300	3500	2700	2800	2600	> 40000	2500	–	–	–	–	–	–	–	–	–	–	–
COc1cc(/C=C\c2ccc(OC)c([N+](=O)[O-])c2[N+](=O)[O-])cc(OC)c1OC	200	330	2100	2500	2300	> 40000	370	–	–	–	–	–	–	–	–	–	–	–
COc1cc([N+](=O)[O-])c(/C=C\c2cc(OC)c(OC)c(OC)c2)cc1[N+](=O)[O-]	5500	4600	3600	2800	2300	> 40000	3500	–	–	–	–	–	–	–	–	–	–	–
COc1cc(/C=C/c2cc([N+](=O)[O-])c(OC)c([N+](=O)[O-])c2)cc(OC)c1OC	> 10000	> 10000	> 10000	> 10000	> 10000	> 40000	> 10000	–	–	–	–	–	–	–	–	–	–	–
COc1ccc(/C=C\c2cc(OC)c(OC)c(OC)c2)c(N)c1N [listing 1 of 2 here]	–	–	–	–	–	2800	–	18	40	4.3	25	7.9	2400	8.3	6.2	18	–	–
COc1cc(N)c(/C=C\c2cc(OC)c(OC)c(OC)c2)cc1[N+](=O)[O-]	–	–	–	–	–	31000	–	3600	0	> 1400	3500	3200	37700	2600	2600	3600	0	–
COc1cc(/C=C/c2ccc(OC)c([N+](=O)[O-])c2[N+](=O)[O-])cc(OC)c1OC	> 10000	> 10000	> 10000	> 10000	> 10000	> 40000	> 10000	–	–	–	–	–	–	–	–	–	–	–
COc1cc([N+](=O)[O-])c(/C=C/c2cc(OC)c(OC)c(OC)c2)cc1[N+](=O)[O-]	> 10000	> 10000	> 10000	1700	2500	> 40000	> 10000	–	–	–	–	–	–	–	–	–	–	–
COc1cc(N)c(/C=C\c2cc(OC)c(OC)c(OC)c2)cc1[N+](=O)[O-].Cl	3500	–	–	–	1500	–	4300	–	0	–	980	1200	–	1200	–	–	13.7	6600
COc1cc(/C=C\c2cc(N)c(OC)c(N)c2)cc(OC)c1OC.Cl.Cl	–	–	–	–	–	> 40000	–	–	0	> 1400	–	–	> 44800	–	–	–	6	–
COc1cc(/C=C\c2cc([N+](=O)[O-])c(OC)c([N+](=O)[O-])c2)cc(OC)c1OC	260	520	790	680	410	7400	370	–	–	–	–	–	–	–	–	–	–	–
COc1cc(/C=C\c2cc(NC(=O)[C@@H](N)CO)c(OC)c(NC(=O)[C@@H](N)CO)c2)cc(OC)c1OC	–	–	–	–	–	> 40000	–	–	–	–	–	–	–	–	–	–	–	–
COc1cc(/C=C\c2cc(N)c(OC)c(N)c2)cc(OC)c1OC	2100	1100	1500	1500	1500	–	2400	–	3.1	–	–	–	–	–	–	–	4.6	5200
COc1ccc(/C=C\c2cc(OC)c(OC)c(OC)c2)c(N)c1N [listing 2 of 2 here]	12	19	14	11	11	1800	9	–	–	–	–	–	–	–	–	–	–	–
COc1cc(N)c(/C=C\c2cc(OC)c(OC)c(OC)c2)cc1N	330	440	1000	550	610	14100	380	–	–	–	–	–	–	–	–	–	–	–
COc1cc(/C=C\c2ccc(OC)c(OP(=O)([O-])[O-])c2OP(=O)([O-])[O-])cc(OC)c1OC.[Na+].[Na+].[Na+].[Na+]	–	–	–	–	–	–	–	–	70	4.6	–	–	3200	–	–	–	99	< 10
COc1ccc(/C=C\c2cc(OC)c(OC)c(OC)c2)cc1O [COMBRETASTATIN A4]	0.8	340	390	–	–	–	0.6	–	–	–	–	–	–	–	–	–	–	–
COc1ccc(/C=C\c2cc(OC)c(OC)c(OC)c2)c(O)c1O [COMBRETASTATIN A-1]	170	61	4400	–	–	1900	740	–	–	–	–	–	–	–	–	–	–	–
COc1ccc(/C=C\c2cc(OC)c(OC)c(OC)c2)cc1OP(=O)([O-])[O-].[Na+].[Na+] [FOSBRETABULIN DISODIUM]	–	–	–	–	–	–	–	–	10	2	–	–	800	–	–	–	88	0.4
